Key:
Format in all cases: functional
[1] = system: HL-60(TB); assay: Growth inhibition of human HL-60(TB) cells after 48 hrs by sulforhodamine B assay; conditions: HL-60, 48 h; for CC50: read-out: pLC50 (the source's name) (converted); for TGI: read-out: pTGI (converted)
Summary of the method: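 Run in the NCI 60 cell-line screen as the full 5-dose assay that follows initial single-dose testing; GI50 is read from the dose series.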

[2] = system: MOLT-4; assay: Growth inhibition of human MOLT4 cells after 48 hrs by sulforhodamine B assay; conditions: MOLT-4, 48 h; for TGI: read-out: pTGI (converted)
[3] = system: EKVX; assay: Growth inhibition of human EKVX cells after 48 hrs by sulforhodamine B assay; conditions: for TGI: read-out: pTGI (converted)
[4] = system: HOP-62; assay: Growth inhibition of human HOP62 cells after 48 hrs by sulforhodamine B assay; conditions: HOP-62, 48 h; for TGI: read-out: pTGI (converted)
[5] = system: HOP-92; assay: Growth inhibition of human HOP92 cells after 48 hrs by sulforhodamine B assay; conditions: HOP-92, 48 h; for TGI: read-out: pTGI (converted)
[6] = system: NCI-H226; assay: Growth inhibition of human NCI-H226 cells after 48 hrs by sulforhodamine B assay; conditions: NCI-H226, 48 h; for TGI: read-out: pTGI (converted)
[7] = system: NCI-H522; assay: Growth inhibition of human NCI-H522 cells after 48 hrs by sulforhodamine B assay; conditions: NCI-H522, 48 h; for TGI: read-out: pTGI (converted)
[8] = system: COLO 205; assay: Growth inhibition of human COLO205 cells after 48 hrs by sulforhodamine B assay; conditions: COLO 205, 48 h; for TGI: read-out: pTGI (converted)
[9] = system: HCC 2998; assay: Growth inhibition of human HCC2998 cells after 48 hrs by sulforhodamine B assay; conditions: HCC 2998, 48 h; for TGI: read-out: pTGI (converted)
[10] = system: SF-268; assay: Growth inhibition of human SF268 cells after 48 hrs by sulforhodamine B assay; conditions: SF-268, 48 h; for TGI: read-out: pTGI (converted)
[11] = system: SNB-19; assay: Growth inhibition of human SNB19 cells after 48 hrs by sulforhodamine B assay; conditions: SNB-19, 48 h; for TGI: read-out: pTGI (converted)
[12] = system: U-251; assay: Growth inhibition of human U251 cells after 48 hrs by sulforhodamine B assay; conditions: U-251, 48 h; for TGI: read-out: pTGI (converted)
[13] = system: LOX IMVI; assay: Growth inhibition of human LOXIMVI cells after 48 hrs by sulforhodamine B assay; conditions: for TGI: read-out: pTGI (converted)
[14] = system: SK-MEL-28; assay: Growth inhibition of human SK-MEL-28 cells after 48 hrs by sulforhodamine B assay; conditions: SK-MEL-28, 48 h; for CC50: read-out: pLC50 (the source's name) (converted); for TGI: read-out: pTGI (converted)
[15] = system: SK-MEL-5; assay: Growth inhibition of human SK-MEL-5 cells after 48 hrs by sulforhodamine B assay; conditions: SK-MEL-5, 48 h; for TGI: read-out: pTGI (converted)
[16] = system: IGROV-1; assay: Growth inhibition of human IGROV1 cells after 48 hrs by sulforhodamine B assay; conditions: IGROV-1, 48 h; for TGI: read-out: pTGI (converted)
[17] = system: OVCAR-3; assay: Growth inhibition of human OVCAR3 cells after 48 hrs by sulforhodamine B assay; conditions: OVCAR-3, 48 h; for TGI: read-out: pTGI (converted)
[18] = system: NCI/ADR-RES; assay: Growth inhibition of human NCI/ADR-RES cells after 48 hrs by sulforhodamine B assay; conditions: for TGI: read-out: pTGI (converted)
[19] = system: 786-0; assay: Growth inhibition of human 786-0 cells after 48 hrs by sulforhodamine B assay; conditions: 786-0, 48 h; for CC50: read-out: pLC50 (the source's name) (converted); for TGI: read-out: pTGI (converted)
[20] = system: CAKI-1; assay: Growth inhibition of human Caki1 cells after 48 hrs by sulforhodamine B assay; conditions: CAKI-1, 48 h; for TGI: read-out: pTGI (converted)
[21] = system: RXF 393; assay: Growth inhibition of human RXF393 cells after 48 hrs by sulforhodamine B assay; conditions: RXF 393, 48 h; for TGI: read-out: pTGI (converted)
[22] = system: TK-10; assay: Growth inhibition of human TK10 cells after 48 hrs by sulforhodamine B assay; conditions: TK-10, 48 h; for TGI: read-out: pTGI (converted)
[23] = system: MCF7; assay: Growth inhibition of human MCF7 cells after 48 hrs by sulforhodamine B assay; conditions: MCF7, 48 h
[24] = system: MDA-MB-231; assay: Growth inhibition of human MDA-MB-231/ATCC cells after 48 hrs by sulforhodamine B assay; conditions: MDA-MB-231, 48 h; for CC50: read-out: pLC50 (the source's name) (converted); for TGI: read-out: pTGI (converted)
[25] = Growth inhibition of human Hs 578T cells after 48 hrs by sulforhodamine B assay; conditions: for CC50: read-out: pLC50 (the source's name) (converted); for TGI: read-out: pTGI (converted)
[26] = system: BT-549; assay: Growth inhibition of human BT549 cells after 48 hrs by sulforhodamine B assay; conditions: BT-549, 48 h; for TGI: read-out: pTGI (converted)
[27] = system: DU-145; assay: Growth inhibition of human DU145 cells after 48 hrs by sulforhodamine B assay; conditions: DU-145, 48 h

COc1cc(/C=C/c2cc(F)c3c(c2)C[C@@H]2C(C)(C)[C@H](O)CC[C@@]2(C)O3)cc(O)c1C/C=C(\C)CCC=C(C)C
GI50 [1]: 1.82 µM | CC50 [1]: > 100 µM | TGI [1]: 5.5 µM | GI50 [2]: 2.04 µM | LC50 [2]: > 100 µM | TGI [2]: 6.46 µM | GI50 [3]: 11.7 µM | LC50 (50% lethal concentration) [3]: 91.2 µM | TGI [3]: 33.1 µM | GI50 [4]: 7.41 µM | LC50 [4]: 44.7 µM | TGI [4]: 20 µM | GI50 [5]: 3.39 µM | LC50 [5]: 57.5 µM | TGI [5]: 12.6 µM | GI50 [6]: 18.6 µM | LC50 [6]: > 100 µM | TGI [6]: 45.7 µM | GI50 [7]: 2.19 µM | LC50 [7]: 30.9 µM | TGI [7]: 6.92 µM | GI50 [8]: 12 µM | LC50 [8]: 55 µM | TGI [8]: 25.7 µM | GI50 [9]: 12.9 µM | LC50 [9]: 56.2 µM | TGI [9]: 26.9 µM | GI50 [10]: 10.5 µM | LC50 [10]: 63.1 µM | TGI [10]: 25.7 µM | GI50 [11]: 12.6 µM | LC50 [11]: 55 µM | TGI [11]: 26.3 µM | GI50 [12]: 2.04 µM | LC50 [12]: 15.8 µM | TGI [12]: 5.01 µM | GI50 [13]: 1.38 µM | LC50 [13]: 6.17 µM | TGI [13]: 2.88 µM | GI50 [14]: 12 µM | CC50 [14]: 56.2 µM | TGI [14]: 25.7 µM | GI50 [15]: 7.08 µM | LC50 [15]: 44.7 µM | TGI [15]: 20 µM | GI50 [16]: 2.95 µM | LC50 [16]: 53.7 µM | TGI [16]: 7.94 µM | GI50 [17]: 12 µM | LC50 [17]: 58.9 µM | TGI [17]: 26.9 µM | GI50 [18]: 3.89 µM | LC50 [18]: 50.1 µM | TGI [18]: 14.1 µM | GI50 [19]: 3.31 µM | CC50 [19]: 38.9 µM | TGI [19]: 10.2 µM | GI50 [20]: 10.2 µM | LC50 [20]: 53.7 µM | TGI [20]: 23.4 µM | GI50 [21]: 1.82 µM | LC50 (50% lethal concentration) [21]: 10 µM | TGI [21]: 4.27 µM | GI50 [22]: 15.8 µM | LC50 [22]: 67.6 µM | TGI [22]: 32.4 µM | GI50 [23]: 13.8 µM | LC50 [23]: 64.6 µM | TGI ([23]; read-out: pTGI (converted)): 30.2 µM | GI50 [24]: 6.61 µM | CC50 [24]: 97.7 µM | TGI [24]: 26.9 µM | GI50 [25]: 8.71 µM | CC50 [25]: > 100 µM | TGI [25]: > 100 µM | GI50 [26]: 9.12 µM | LC50 [26]: > 100 µM | TGI [26]: 37.2 µM

COCOc1cc(/C=C/c2cc(CO)c3c(c2)C[C@@H]2C(C)(C)[C@H](O)CC[C@@]2(C)O3)cc(OC)c1C/C=C(\C)CCC=C(C)C
GI50 [1]: 0.661 µM | CC50 [1]: > 100 µM | TGI [1]: 33.9 µM | GI50 [2]: 0.398 µM | LC50 [2]: > 100 µM | TGI [2]: > 100 µM | GI50 [3]: 4.47 µM | LC50 (50% lethal concentration) [3]: > 100 µM | TGI [3]: 83.2 µM | GI50 [4]: 0.537 µM | LC50 [4]: 64.6 µM | TGI [4]: 11 µM | GI50 [5]: 2.57 µM | LC50 [5]: 45.7 µM | TGI [5]: 16.6 µM | GI50 [6]: 14.5 µM | LC50 [6]: 64.6 µM | TGI [6]: 30.2 µM | GI50 [7]: 10.5 µM | LC50 [7]: 77.6 µM | TGI [7]: 28.2 µM | GI50 [8]: 3.55 µM | LC50 [8]: 66.1 µM | TGI [8]: 14.1 µM | GI50 [9]: 10.7 µM | LC50 [9]: 70.8 µM | TGI [9]: 27.5 µM | GI50 [10]: 4.07 µM | LC50 [10]: 55 µM | TGI [10]: 20.9 µM | GI50 [11]: 11.2 µM | LC50 [11]: 77.6 µM | TGI [11]: 29.5 µM | GI50 [12]: 0.275 µM | LC50 [12]: 53.7 µM | TGI [12]: 15.5 µM | GI50 [13]: 0.55 µM | LC50 [13]: 18.2 µM | TGI [13]: 3.02 µM | GI50 [14]: 1.2 µM | CC50 [14]: > 100 µM | TGI [14]: 30.9 µM | GI50 [15]: 2.24 µM | LC50 [15]: 40.7 µM | TGI [15]: 12.3 µM | GI50 [16]: 15.8 µM | LC50 [16]: > 100 µM | TGI [16]: > 100 µM | GI50 [17]: 12.6 µM | LC50 [17]: 60.3 µM | TGI [17]: 27.5 µM | GI50 [18]: 8.13 µM | LC50 [18]: 95.5 µM | TGI [18]: 29.5 µM | GI50 [19]: 0.158 µM | CC50 [19]: 8.32 µM | TGI [19]: 0.912 µM | GI50 [20]: 0.813 µM | LC50 [20]: > 100 µM | TGI [20]: 15.1 µM | GI50 [21]: 0.0661 µM | LC50 (50% lethal concentration) [21]: 2.69 µM | TGI [21]: 0.355 µM | GI50 [22]: 15.8 µM | LC50 [22]: > 100 µM | TGI [22]: 41.7 µM | GI50 [27]: 3.8 µM | LC50 [27]: 52.5 µM | TGI ([27]; read-out: pTGI (converted)): 20 µM | GI50 [24]: 1.62 µM | CC50 [24]: 57.5 µM | TGI [24]: 14.5 µM | GI50 [25]: 0.55 µM | CC50 [25]: > 100 µM | TGI [25]: > 100 µM | GI50 [26]: 1.38 µM | LC50 [26]: 50.1 µM | TGI [26]: 17.8 µM
